Measured values pooled from the literature.
TEK: Angiopoietin-1 receptor (TEK, Homo sapiens, UniProt Q02763)
TEK Y897S: Angiopoietin-1 receptor (TEK, Homo sapiens, UniProt Q02763, Y897S)

CNC(=O)c1cc(Oc2ccc(NC(=O)Nc3ccc(Cl)c(C(F)(F)F)c3)cc2)ccn1  remaining signal (TEK; cell-free assay; 0.5 µM): 104%
CS(=O)(=O)Nc1cccc(-c2csc(NC(=O)CSc3nc4nccnc4c(=O)n3CCc3ccccc3)n2)c1  inhibition (TEK; enzyme activity; inhibitor; 10 µM): 3%
CC1=C(C#N)[C@@H](c2ccc3[nH]nc(C)c3c2)C(C#N)=C(c2ccc(Cl)cc2)N1  remaining binding (TEK; cell-free assay; competition with immobilised ligand; 1 µM): 74.5%
CCN(CC)c1ccc(C2=NNC(=O)CC2C)cc1[N+](=O)[O-] (stereo not shown)  remaining activity (TEK; enzyme activity; inhibitor; 10 µM): 24%
CCOC(=O)c1cc2cc(-c3cc(C(=O)NCc4ccc(C(=O)O)cc4)nn3C)ccc2[nH]1  remaining binding (TEK; cell-free assay; competition with immobilised ligand; 0.1 µM): 83%
Cc1ccc(NC(=O)c2ccc(C)c(C(F)(F)F)c2)cc1C#Cc1nn(C2CCC(O)CC2)c2ncnc(N)c12 (stereo not shown)  remaining activity (TEK Y897S; enzyme activity; inhibitor; 10 µM): 0%
CCOCCn1cc(C(=O)Nc2ccc(-n3nc(-c4cccnc4)cc3C(F)(F)F)cn2)ccc1=O  remaining binding (TEK; cell-free assay; competition with immobilised ligand; 1 µM): 87%
COc1cc(Cl)c(C(=O)N[C@@H](CN[C@H]2CC[C@@H](N)CC2)Cc2ccc(C#N)cc2)cc1-c1ccc(CN[C@H](C)c2ccc(C)cc2)o1  remaining activity (TEK; enzyme activity; inhibitor; 1 µM): 79%
Cc1[nH]c(/C=C2\C(=O)Nc3ccc(F)cc32)c(C)c1C(=O)N[C@H]1CCN(C(=O)N(C)C)C1  remaining activity (TEK; enzyme activity; inhibitor; 0.1 µM): 94%
Cc1sc(C(=O)NC2COC2)cc1-n1cc(NC(=O)Nc2c(F)cccc2Cl)cn1  remaining activity (TEK; enzyme activity; inhibitor; 10 µM): 86.6%
O=C(Nc1cnc(Oc2ccc(F)cc2)nc1)N1CCc2ncccc2[C@@H]1c1ccc(F)cc1  remaining binding (TEK; cell-free assay; competition with immobilised ligand; 1 µM): 93%
O=C(Nc1cnn(-c2csc(C(=O)NC3COC3)c2)c1)Nc1c(F)cccc1Cl  remaining activity (TEK; enzyme activity; inhibitor; 5 µM): 105%
CCCOc1ccc(OC)c(F)c1C(=O)c1ccc(C(=O)N[C@@H]2CNC[C@H]2NC(=O)c2ccc3[nH]ncc3c2)cc1  remaining activity (TEK; enzyme activity; inhibitor; 10 µM): 49%
O=C1NC(=O)c2cc(Nc3ccc(F)cc3)c(Nc3ccc(F)cc3)cc21  remaining signal (TEK; cell-free assay; 0.5 µM): 97.6%
CC(C)(C)c1nc(-c2cccc(NS(=O)(=O)c3c(F)cccc3F)c2F)c(-c2ccnc(N)n2)s1  remaining activity (TEK; enzyme activity; inhibitor; radiometric; 1 µM): 58%
CCN(CC)CCNC(=O)c1c(C)[nH]c(/C=C2\C(=O)Nc3ccc(F)cc32)c1C  inhibition (TEK; enzyme activity; inhibitor; 10 µM): 74%
Cc1cc(NC(=O)c2cccc3cc(-c4cccc5[nH]nc(N)c45)ccc23)ccc1F  activity vs control (TEK Y897S; enzyme activity; inhibitor; 0.1 µM): 103%
COc1cc(/C=C/C(=O)CC(=O)/C=C/c2ccc(O)c(OC)c2)ccc1O  activity vs control (TEK; enzyme activity; inhibitor; 1 µM): 112%
Cc1cnc(NC2CCOCC2)nc1-n1cnc(C(=O)NC(CN)c2cc(F)cc(Cl)c2)c1 (stereo not shown)  remaining activity (TEK; enzyme activity; inhibitor; radiometric; 1 µM): 105%
Cc1ccc(NC(=O)c2ccc(CN3CCN(C)CC3)cc2)cc1Nc1nc(-c2cccnc2)cs1  remaining signal (TEK; cell-free assay; 0.5 µM): 97.2%
CNCc1ccccc1-c1csc([C@@H](C)Nc2nc(C)nc3cc(OC)c(OC)cc23)c1  remaining binding (TEK; cell-free assay; competition with immobilised ligand; 1 µM): 87%
COc1cc(Nc2cnc(C#N)c(O[C@H](C)CN(C)C)n2)ncc1-c1cnn(C)c1  remaining activity (TEK; enzyme activity; inhibitor; radiometric; 1 µM): 102%
CCCS(=O)(=O)Nc1ccc(F)c(C(=O)c2c[nH]c3ncc(-c4ccc(Cl)cc4)cc23)c1F  inhibition (TEK; enzyme activity; inhibitor; 1 µM): < 10%
COc1cc2ncnc(Nc3ccc(Oc4ccccc4)c(C)c3C)c2cc1OC  inhibition (TEK; enzyme activity; inhibitor; 1 µM): 6%
Cc1ccc(C(=O)Nc2ccc(CN3CCN(C)CC3)c(C(F)(F)F)c2)cc1C#Cc1cnc2cccnn12  remaining signal (TEK; cell-free assay; 23.5 nM): 5.2%
CC(C)CC(=O)N1CCc2nc(-c3ccc(Br)cc3)nc(N(C)Cc3ccccc3)c2C1  remaining binding (TEK; cell-free assay; competition with immobilised ligand; 0.1 µM): 100%
CNCc1ccc(-c2cc(-c3nc(-c4ccc(S(=O)(=O)C(C)C)cc4)cnc3N)on2)cc1  inhibition (TEK; enzyme activity; inhibitor; 2 µM): 44%
CN([C@@H]1CCc2c(CC(=O)O)c3cc(S(C)(=O)=O)ccc3n2C1)S(=O)(=O)c1ccc(F)cc1  remaining binding (TEK; cell-free assay; competition with immobilised ligand; 1 µM): 88%
CC/C(=N\NC(=O)NCc1cccc(O)c1)c1ccc(O)c(C)c1O  inhibition (TEK; enzyme activity; inhibitor; 0.1 µM): -0.2%
CCc1ccccc1C(=O)Nc1n[nH]c2c(C)c(F)c(C3C(C#N)=C(C)N(C)C(C)=C3C#N)cc12  remaining binding (TEK; cell-free assay; competition with immobilised ligand; 1 µM): 91%
CNC(=O)c1cc2c(Oc3ccc(NC(=O)C4(C(=O)Nc5ccc(F)cc5)CC4)cc3)ccnc2cc1OC  inhibition (TEK; enzyme activity; inhibitor; radiometric; 1 µM): 99%
